Laboratory results reported in ChEMBL document CHEMBL5038630 (J Med Chem, 2022).
Calls of active or inactive are those of the source. The calls are words filed in the database; no cut-off is given here.

Assays:
[1] = tested on: Oocyte; experiment: Agonist activity at wild type GluN1/GluN2A-V783L mutant NMDA receptor (unknown origin) expressed in Xenopus oocytes assessed as relative maximal efficacy measured at 10 uM after 4 days in presence of glycine by two-electrode voltage-clamp recording assay relative to glycine; assay type: cell-based; settings: Homo sapiens, time 4.0 day
How it was run: (§1)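 Oocytes expressing GluN1 with wild-type GluN2A or with the GluN2A-V783L or V783F mutant were BAPTA-injected and recorded by TEVC in continuous 300 μM L-Glu. […] Values are mean ± SEM from 3–8 oocytes, compared with wild type by two-way ANOVA with Tukey's test.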

[2] = Agonist activity at wild type GluN1/GluN2A NMDA receptor (unknown origin) expressed in Xenopus oocytes measured after 4 days in presence of L-glutamate by two-electrode voltage-clamp recording assay; settings: Homo sapiens, Oocyte, 96 h
[3] = tested on: Oocyte; experiment: Agonist activity at mutant GluN1 F484A/T518 mutant//GluN3A NMDA receptor (unknown origin) expressed in Xenopus oocytes measured after 4 days in presence of glycine by two-electrode voltage-clamp recording assay; assay type: cell-based; settings: Homo sapiens, time 4.0 day
[4] = molecular target: Ionotropic glutamate receptor NMDA 1/2D (Rattus norvegicus, UniProt P35439+Q62645); experiment: Agonist activity at rat GluN1/GluN2D NMDA receptor expressed in Xenopus oocytes measured after 4 days in presence of L-glutamte by two-electrode voltage-clamp recording assay; assay type: cell-based, Oocyte
How it was run: (§2)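 Xenopus oocytes were injected with rat GluN1 and GluN2C or GluN2D cRNA (1:2) and recorded by TEVC 2–4 days later at −40 mV, room temperature, pH 7.4 HEPES/NaCl/BaCl2 saline. Concentration-response with 300 μM L-Glu present. NR means <5% response at the concentration given. DMSO ≤0.5%. 3–14 oocytes.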

[5] = molecular target: Glutamate NMDA receptor; Grin1/Grin2b (Rattus norvegicus, UniProt P35439+Q00960); experiment: Agonist activity at rat GluN1/GluN2B NMDA receptor expressed in Xenopus oocytes measured after 4 days in presence of L-glutamte by two-electrode voltage-clamp recording assay; assay type: cell-based, Oocyte
How it was run: (§3)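 Rat GluN1 plus GluN2A or GluN2B cRNA (1:2) in Xenopus oocytes. TEVC at −40 mV, room temperature, 2–4 days post-injection. Bath: 90 mM NaCl, 1 mM KCl, 10 mM HEPES, 0.5 mM BaCl2, 0.01 mM EDTA, pH 7.4. Oocytes were BAPTA-injected before recording. Agonist applied with 300 μM L-Glu throughout. NR means <5% response at the stated concentration. 3–14 oocytes.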

[6] = Binding affinity at recombinant GluN1a/GluN2B NMDA receptor (unknown origin) expressed in Xenopus oocytes measured after 4 days in presence of L-glutamte by two-electrode voltage-clamp recording assay; assay type: cell-based, Homo sapiens; settings: oocyte
[7] = tested on: Oocyte; experiment: Agonist activity at mutant GluN1 F484A/T518 mutant//GluN3B NMDA receptor (unknown origin) expressed in Xenopus oocytes measured after 4 days in presence of glycine by two-electrode voltage-clamp recording assay; assay type: cell-based; settings: Homo sapiens, time 4.0 day
[8] = tested on: Oocyte; experiment: Agonist activity at recombinant GluN1a/GluN2B NMDA receptor (unknown origin) expressed in Xenopus oocytes assessed as inhibition of glycine-induced activation of current measured at 10 uM after 4 days in presence of L-glutamte by two-electrode voltage-clamp recording assay; assay type: cell-based; settings: Homo sapiens, filed as agonist, time 4.0 day
How it was run: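 Oocytes expressing GluN1/2B were BAPTA-injected and held under two-electrode voltage clamp in continuous 300 μM L-Glu. […] Values are mean ± SEM from 12 oocytes.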

[9] = tested on: Oocyte; experiment: Agonist activity at wild type GluN1/ GluN2A-V783F mutant NMDA receptor (unknown origin) expressed in Xenopus oocytes assessed as relative maximal efficacy measured at 10 uM after 4 days in presence of glycine by two-electrode voltage-clamp recording assay relative to glycine; assay type: cell-based; settings: Homo sapiens, time 4.0 day; how it was run: as §1
[10] = tested on: GluN1/GluN2A (Rattus norvegicus); experiment: Agonist activity at wild type GluN1/GluN2A NMDA receptor (rat) expressed in Xenopus oocytes assessed as relative maximal efficacy measured at 10 uM after 4 days in presence of glycine by two-electrode voltage-clamp recording assay relative to glycine; settings: filed as agonist, time 4.0 day
[11] = Agonist activity at GluN1/GluN2A V783F mutant NMDA receptor (unknown origin) expressed in Xenopus oocytes measured after 4 days in presence of glycine by two-electrode voltage-clamp recording assay; assay type: cell-based; settings: Homo sapiens, Oocyte, 96 h
How it was run: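 Rat GluN1 and GluN2A cRNA (1:2) injected into Xenopus oocytes, which received 50 nL of 50 mM BAPTA 10–30 min before recording. TEVC done 2–4 days after injection at room temperature, −40 mV, in 90 mM NaCl, 1 mM KCl, 10 mM HEPES, 0.5 mM BaCl2, 0.01 mM EDTA, pH 7.4. Agonist applied with 300 μM L-Glu continuously present, DMSO <0.5%.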

[12] = molecular target: Glutamate NMDA receptor; Grin1/Grin2c (Rattus norvegicus, UniProt P35439+Q00961); experiment: Agonist activity at rat GluN1/GluN2C NMDA receptor expressed in Xenopus oocytes measured after 4 days in presence of L-glutamte by two-electrode voltage-clamp recording assay; assay type: cell-based, Oocyte; how it was run: as §2
[13] = molecular target: Glutamate NMDA receptor; Grin1/Grin2a (Rattus norvegicus, UniProt P35439+Q00959); experiment: Agonist activity at rat GluN1/GluN2A NMDA receptor expressed in Xenopus oocytes measured after 4 days in presence of L-glutamte by two-electrode voltage-clamp recording assay; assay type: cell-based, Oocyte; how it was run: as §3

Sequence of Glutamate NMDA receptor; Grin1/Grin2c (Q00961 whole entry, other chains not shown): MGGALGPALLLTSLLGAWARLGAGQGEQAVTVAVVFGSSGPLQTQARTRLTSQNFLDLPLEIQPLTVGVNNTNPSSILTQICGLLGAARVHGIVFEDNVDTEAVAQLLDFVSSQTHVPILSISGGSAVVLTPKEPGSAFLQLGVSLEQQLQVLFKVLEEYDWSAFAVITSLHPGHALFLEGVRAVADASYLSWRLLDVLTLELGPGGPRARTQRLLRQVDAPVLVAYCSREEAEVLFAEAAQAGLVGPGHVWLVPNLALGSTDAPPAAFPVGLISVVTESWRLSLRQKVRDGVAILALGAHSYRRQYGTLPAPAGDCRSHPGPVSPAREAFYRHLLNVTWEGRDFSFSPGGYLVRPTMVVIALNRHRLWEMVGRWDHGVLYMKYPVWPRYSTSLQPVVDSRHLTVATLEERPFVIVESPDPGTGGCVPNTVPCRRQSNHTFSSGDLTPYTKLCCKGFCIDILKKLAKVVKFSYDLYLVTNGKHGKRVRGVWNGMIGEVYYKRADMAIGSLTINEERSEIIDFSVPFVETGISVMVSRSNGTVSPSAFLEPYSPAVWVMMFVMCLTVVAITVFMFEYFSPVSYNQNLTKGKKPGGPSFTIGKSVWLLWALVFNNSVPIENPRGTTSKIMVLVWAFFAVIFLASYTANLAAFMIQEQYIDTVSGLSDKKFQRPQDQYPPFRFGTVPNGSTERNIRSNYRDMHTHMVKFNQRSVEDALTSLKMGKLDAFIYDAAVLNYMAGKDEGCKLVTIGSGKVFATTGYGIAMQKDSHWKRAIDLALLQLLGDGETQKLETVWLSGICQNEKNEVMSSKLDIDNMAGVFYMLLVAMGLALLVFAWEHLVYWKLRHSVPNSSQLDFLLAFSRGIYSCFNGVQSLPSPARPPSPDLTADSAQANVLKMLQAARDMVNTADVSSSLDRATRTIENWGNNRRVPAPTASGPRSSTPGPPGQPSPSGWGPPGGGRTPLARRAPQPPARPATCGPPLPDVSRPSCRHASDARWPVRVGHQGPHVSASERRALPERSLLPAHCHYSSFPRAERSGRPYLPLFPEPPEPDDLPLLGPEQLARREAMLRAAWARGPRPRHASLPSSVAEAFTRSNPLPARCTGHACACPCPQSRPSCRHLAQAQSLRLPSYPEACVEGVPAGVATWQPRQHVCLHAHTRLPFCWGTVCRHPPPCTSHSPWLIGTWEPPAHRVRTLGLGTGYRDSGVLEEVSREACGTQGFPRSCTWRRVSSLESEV
Sequence of Ionotropic glutamate receptor NMDA 1/2D (Q62645 whole entry, other chains not shown): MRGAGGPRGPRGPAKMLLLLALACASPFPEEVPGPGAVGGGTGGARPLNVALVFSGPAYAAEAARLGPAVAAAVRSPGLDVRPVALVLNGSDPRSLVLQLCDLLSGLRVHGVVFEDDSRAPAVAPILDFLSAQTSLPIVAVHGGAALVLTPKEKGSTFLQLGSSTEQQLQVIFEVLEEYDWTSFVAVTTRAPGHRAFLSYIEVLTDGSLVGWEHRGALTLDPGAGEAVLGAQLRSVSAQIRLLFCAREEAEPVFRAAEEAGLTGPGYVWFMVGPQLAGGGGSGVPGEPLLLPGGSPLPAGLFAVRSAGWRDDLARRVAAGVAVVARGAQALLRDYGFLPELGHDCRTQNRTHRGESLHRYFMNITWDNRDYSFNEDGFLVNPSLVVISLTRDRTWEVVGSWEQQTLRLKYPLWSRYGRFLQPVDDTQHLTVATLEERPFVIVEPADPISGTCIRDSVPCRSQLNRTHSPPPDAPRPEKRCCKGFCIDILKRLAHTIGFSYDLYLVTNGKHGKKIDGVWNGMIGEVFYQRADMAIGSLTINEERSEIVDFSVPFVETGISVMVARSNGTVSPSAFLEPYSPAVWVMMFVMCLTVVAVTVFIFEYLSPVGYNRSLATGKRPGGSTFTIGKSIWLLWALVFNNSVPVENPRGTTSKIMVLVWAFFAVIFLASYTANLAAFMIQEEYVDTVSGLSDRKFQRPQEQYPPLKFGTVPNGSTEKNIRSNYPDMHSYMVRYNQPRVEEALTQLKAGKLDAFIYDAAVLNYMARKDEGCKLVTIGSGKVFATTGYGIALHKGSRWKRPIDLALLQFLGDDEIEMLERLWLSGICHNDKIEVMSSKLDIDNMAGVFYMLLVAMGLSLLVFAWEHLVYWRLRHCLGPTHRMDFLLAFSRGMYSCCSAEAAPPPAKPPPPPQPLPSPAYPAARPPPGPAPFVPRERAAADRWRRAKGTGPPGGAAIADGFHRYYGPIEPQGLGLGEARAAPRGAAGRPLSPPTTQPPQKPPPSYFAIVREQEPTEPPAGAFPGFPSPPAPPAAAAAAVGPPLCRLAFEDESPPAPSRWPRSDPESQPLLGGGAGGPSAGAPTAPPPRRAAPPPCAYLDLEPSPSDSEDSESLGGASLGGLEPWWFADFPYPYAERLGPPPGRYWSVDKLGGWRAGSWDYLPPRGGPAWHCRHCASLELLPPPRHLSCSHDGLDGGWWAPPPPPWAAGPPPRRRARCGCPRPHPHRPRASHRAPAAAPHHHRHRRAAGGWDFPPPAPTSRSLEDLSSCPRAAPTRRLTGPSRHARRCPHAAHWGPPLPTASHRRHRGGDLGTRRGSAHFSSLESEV
Sequence of Glutamate NMDA receptor; Grin1/Grin2b (Q00960 whole entry, other chains not shown): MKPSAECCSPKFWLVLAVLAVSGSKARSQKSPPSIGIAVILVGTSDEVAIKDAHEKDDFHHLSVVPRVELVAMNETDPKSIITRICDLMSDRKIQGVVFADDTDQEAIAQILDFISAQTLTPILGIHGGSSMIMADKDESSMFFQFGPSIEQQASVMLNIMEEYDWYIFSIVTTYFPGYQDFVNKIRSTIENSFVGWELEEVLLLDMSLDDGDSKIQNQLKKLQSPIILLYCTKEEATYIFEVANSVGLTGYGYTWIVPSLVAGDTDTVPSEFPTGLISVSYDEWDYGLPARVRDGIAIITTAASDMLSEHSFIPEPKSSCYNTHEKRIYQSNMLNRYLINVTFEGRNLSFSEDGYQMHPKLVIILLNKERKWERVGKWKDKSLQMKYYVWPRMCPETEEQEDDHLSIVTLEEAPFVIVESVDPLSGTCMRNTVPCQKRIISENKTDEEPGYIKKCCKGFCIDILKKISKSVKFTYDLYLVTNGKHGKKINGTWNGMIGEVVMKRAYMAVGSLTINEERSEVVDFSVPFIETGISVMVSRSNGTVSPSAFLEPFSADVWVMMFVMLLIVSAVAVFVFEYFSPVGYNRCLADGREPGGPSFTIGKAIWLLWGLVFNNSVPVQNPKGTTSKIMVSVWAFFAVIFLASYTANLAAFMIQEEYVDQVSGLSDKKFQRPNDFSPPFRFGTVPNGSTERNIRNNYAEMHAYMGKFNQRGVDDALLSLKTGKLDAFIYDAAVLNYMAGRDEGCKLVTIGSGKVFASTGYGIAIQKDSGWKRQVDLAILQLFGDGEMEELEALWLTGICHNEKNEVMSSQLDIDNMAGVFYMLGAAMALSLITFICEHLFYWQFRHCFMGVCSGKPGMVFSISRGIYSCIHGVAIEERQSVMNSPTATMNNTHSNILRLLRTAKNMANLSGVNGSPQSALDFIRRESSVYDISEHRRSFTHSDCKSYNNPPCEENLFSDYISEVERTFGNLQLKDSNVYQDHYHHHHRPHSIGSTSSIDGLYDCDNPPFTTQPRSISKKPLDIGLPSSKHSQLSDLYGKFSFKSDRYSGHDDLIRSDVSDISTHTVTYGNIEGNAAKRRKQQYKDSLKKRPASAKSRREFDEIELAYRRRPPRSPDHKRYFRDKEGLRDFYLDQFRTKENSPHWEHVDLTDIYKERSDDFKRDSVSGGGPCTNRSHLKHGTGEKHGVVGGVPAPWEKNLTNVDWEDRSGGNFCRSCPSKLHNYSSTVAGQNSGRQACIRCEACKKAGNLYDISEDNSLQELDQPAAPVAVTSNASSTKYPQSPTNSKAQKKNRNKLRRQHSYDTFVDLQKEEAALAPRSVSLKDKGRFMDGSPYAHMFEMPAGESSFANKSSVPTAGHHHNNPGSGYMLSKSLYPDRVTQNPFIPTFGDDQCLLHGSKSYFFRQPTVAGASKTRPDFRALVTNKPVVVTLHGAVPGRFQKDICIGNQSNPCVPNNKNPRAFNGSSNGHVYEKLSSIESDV

## CCc1ccccc1-c1ccc(C(=O)NC[C@@H](N)C(=O)O)o1
[1]
  Rmax: 30%
[2]
  EC50: 110 nM
[3]
  inhibition: inactive
[4]
  EC50: 150 nM
[5]
  IC50: 10000 nM
[6]
  Ki: 100 nM
[7]
  inhibition: inactive
[8]
  inhibition: 47%
[9]
  Rmax: 9%
[10]
  Rmax: 45%
[11]
  EC50: 410 nM
[12]
  EC50: 63 nM
[13]
  EC50: 93 nM
